# Experimental data taken from ChEMBL document CHEMBL1255336, “Single-dose safety and pharmacokinetics of ST-246, a novel orthopoxvirus egress inhibitor” (Antimicrob Agents Chemother, 2008).
# Legend:
# [1] = Terminal half life in fasting healthy human at 500 mg, po administered as single dose measured after 48 hrs; type: ADME, organism-based; settings: in vivo
# Method in brief: (§1)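 Healthy volunteers, 8 per group on active drug (2 placebo), single fasting oral dose. Venous plasma drawn predose and 0.5–12, 24, 48 h postdose, kept at –70°C, assayed by validated LC-MS/MS with analog internal standard. Noncompartmental analysis on actual times; Tmax observed directly; kel by log-linear regression of ≥3 terminal points; CL = dose/AUC0-∞. Median values.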
# [2] = Terminal half life in fasting healthy human at 1000 mg, po administered as single dose measured after 48 hrs; type: ADME, organism-based; settings: in vivo; method in brief: as §1
# [3] = Terminal half life in fasting healthy human at 2000 mg, po administered as single dose measured after 48 hrs; type: ADME, organism-based; settings: in vivo; method in brief: as §1
# [4] = Terminal half life in nonfasting healthy human at 1000 mg, po administered as single dose measured after 72 hrs; type: ADME, organism-based; settings: in vivo
# Method in brief: (§2)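 Healthy volunteers (8 active, 2 placebo) given a single 1,000 mg oral dose in the fed state. Plasma sampled predose, at 0.5–12 h, 24, 48 and 72 h postdose and analysed by validated LC-MS/MS. Noncompartmental analysis on actual sampling times. Tmax observed directly; t1/2 from kel fitted to ≥3 terminal log-linear points. Median values.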
# [5] = Tmax in fasting healthy human at 500 mg, po administered as single dose measured after 48 hrs; type: ADME, organism-based; settings: in vivo; method in brief: as §1
# [6] = Tmax in fasting healthy human at 1000 mg, po administered as single dose measured after 48 hrs; type: ADME, organism-based; settings: in vivo
# [7] = Tmax in fasting healthy human at 2000 mg, po administered as single dose measured after 48 hrs; type: ADME, organism-based; settings: in vivo; method in brief: as §1
# [8] = Tmax in nonfasting healthy human at 1000 mg, po administered as single dose measured after 72 hrs; type: ADME, organism-based; settings: in vivo; method in brief: as §2
# [9] = Cmax in fasting healthy human at 500 mg, po administered as single dose measured after 48 hrs; type: ADME, organism-based; parameters: dose 500 mg, route oral; settings: in vivo
# Method in brief: (§3)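 Randomised placebo-controlled single oral dose in healthy subjects (8 active, 2 placebo per group); groups 1–3 fasting, group 4 nonfasting. Plasma sampled predose to 48 h (groups 1–3) or 72 h (group 4), centrifuged 4°C, stored –70°C. LC-MS/MS with analog internal standard. Noncompartmental analysis on actual times; Cmax observed; AUC by trapezoid rule, extrapolated with kel; CL = dose/AUC0-∞.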
# [10] = Cmax in fasting healthy human at 1000 mg, po administered as single dose measured after 48 hrs; type: ADME, organism-based; parameters: dose 1000 mg, route oral; settings: in vivo; method in brief: as §3
# [11] = Cmax in fasting healthy human at 2000 mg, po administered as single dose measured after 48 hrs; type: ADME, organism-based; parameters: dose 2000 mg, route oral; settings: in vivo; method in brief: as §3
# [12] = Cmax in nonfasting healthy human at 1000 mg, po administered as single dose measured after 72 hrs; type: ADME, organism-based; parameters: dose 1000 mg, route oral; settings: in vivo; method in brief: as §3
# [13] = AUClast in fasting healthy human at 500 mg, po administered as single dose measured after 48 hrs; type: ADME, organism-based; parameters: dose 500 mg, time < 48 hr, route oral; settings: plasma; method in brief: as §3
# [14] = AUClast in fasting healthy human at 1000 mg, po administered as single dose measured after 48 hrs; type: ADME, organism-based; parameters: dose 1000 mg, time < 48 hr, route oral; settings: plasma; method in brief: as §3
# [15] = AUClast in fasting healthy human at 2000 mg, po administered as single dose measured after 48 hrs; type: ADME, organism-based; parameters: time < 48 hr, dose 2000 mg, route oral; settings: plasma; method in brief: as §3
# [16] = AUClast in nonfasting healthy human at 1000 mg, po administered as single dose measured after 72 hrs; type: ADME, organism-based; parameters: time < 72 hr, dose 1000 mg, route oral; settings: plasma; method in brief: as §3
# [17] = AUC(0 to infinity) in fasting healthy human at 500 mg, po administered as single dose measured after 48 hrs; type: ADME, organism-based; parameters: dose 500 mg, route oral, time infinity; settings: plasma; method in brief: as §3
# [18] = AUC(0 to infinity) in fasting healthy human at 1000 mg, po administered as single dose measured after 48 hrs; type: ADME, organism-based; parameters: dose 1000 mg, time infinity, route oral; settings: plasma; method in brief: as §3
# [19] = AUC(0 to infinity) in fasting healthy human at 2000 mg, po administered as single dose measured after 48 hrs; type: ADME, organism-based; parameters: dose 2000 mg, time infinity, route oral; settings: plasma; method in brief: as §3
# [20] = AUC(0 to infinity) in nonfasting healthy human at 1000 mg, po administered as single dose measured after 72 hrs; type: ADME, organism-based; parameters: dose 1000 mg, time infinity, route oral; settings: plasma; method in brief: as §3
# [21] = Apparent oral clearance in fasting healthy human at 500 mg, po administered as single dose measured after 48 hrs; type: ADME, organism-based; settings: in vivo; method in brief: as §3
# [22] = Apparent oral clearance in fasting healthy human at 1000 mg, po administered as single dose measured after 48 hrs; type: ADME, organism-based; settings: in vivo; method in brief: as §3
# [23] = Apparent oral clearance in fasting healthy human at 2000 mg, po administered as single dose measured after 48 hrs; type: ADME, organism-based; settings: in vivo; method in brief: as §1
# [24] = Apparent oral clearance in nonfasting healthy human at 1000 mg, po administered as single dose measured after 72 hrs; type: ADME, organism-based; settings: in vivo; method in brief: as §3
# [25] = Median half life in fasting healthy human at 500 mg, po administered as single dose measured after 48 hrs; type: ADME, organism-based; settings: in vivo; method in brief: as §1
# Homo sapiens [26] = experiment: Median half life in fasting healthy human at 1000 mg, po administered as single dose measured after 48 hrs; type: ADME, organism-based; settings: in vivo
# [27] = Median half life in fasting healthy human at 2000 mg, po administered as single dose measured after 48 hrs; type: ADME, organism-based; settings: in vivo; method in brief: as §1
# [28] = Plasma clearance in fasting healthy human at 500 mg, po administered as single dose measured after 48 hrs; type: ADME, organism-based; method in brief: as §3
# [29] = Plasma clearance in fasting healthy human at 1000 mg, po administered as single dose measured after 48 hrs; type: ADME, organism-based; method in brief: as §3
# [30] = Plasma clearance in fasting healthy human at 2000 mg, po administered as single dose measured after 48 hrs; type: ADME, organism-based; method in brief: as §3
# [31] = Apparent Cmax in nonfasting healthy human at 1000 mg, po administered as single dose measured after 72 hrs; type: ADME, organism-based; parameters: dose 1000 mg, route oral; settings: in vivo; method in brief: as §3
# [32] = Plasma clearance in nonfasting healthy human at 1000 mg, po administered as single dose measured after 72 hrs; type: ADME, organism-based; method in brief: as §3
# Homo sapiens [33] = experiment: Toxicity in fasting healthy human assessed as adverse events at 500 mg, po administered as single dose measured after 48 hrs; type: organism-based; settings: in vivo
# Method in brief: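 Healthy subjects given single oral dose, 8 active and 2 placebo per group. Safety covered adverse events, vital signs, ECG (day 1 and week 4), hematology, chemistries, urinalysis before and after dosing. Follow-up visits at week 1 and week 4. Cohort safety was reviewed before the next dose group.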
# Homo sapiens [34] = experiment: Toxicity in fasting healthy human assessed as feeling abnormal at 500 mg, po administered as single dose measured after 48 hrs; type: organism-based; settings: in vivo
# Method in brief: (§4)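 Randomized, placebo-controlled single oral dose in healthy adults, groups of 10 (8 drug, 2 placebo), dose escalated after safety review. Fasting groups got 500, 1,000 or 2,000 mg; one group got 1,000 mg fed. Treatment-emergent adverse events, vital signs, hematology, chemistries, urinalysis and ECG were recorded through day 1 and follow-up at weeks 1 and 4. Drug relation was judged blinded.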
# Homo sapiens [35] = experiment: Toxicity in fasting healthy human assessed as back pain at 500 mg, po administered as single dose measured after 48 hrs; type: organism-based; settings: in vivo; method in brief: as §4
# Homo sapiens [36] = experiment: Toxicity in fasting healthy human assessed as headache at 500 mg, po administered as single dose measured after 48 hrs; type: organism-based; settings: in vivo; method in brief: as §4
# Homo sapiens [37] = experiment: Toxicity in fasting healthy human assessed as adverse events at 1000 mg, po administered as single dose measured after 48 hrs; type: organism-based; settings: in vivo; method in brief: as §4
# Homo sapiens [38] = experiment: Toxicity in fasting healthy human assessed as neutropenia at 1000 mg, po administered as single dose measured after 48 hrs; type: organism-based; settings: in vivo; method in brief: as §4
# Homo sapiens [39] = experiment: Toxicity in fasting healthy human assessed as constipation at 1000 mg, po administered as single dose measured after 48 hrs; type: organism-based; settings: in vivo; method in brief: as §4
# Homo sapiens [40] = experiment: Toxicity in healthy human assessed as adverse events at 1000 mg, po administered as single dose measured after 72 hrs; type: organism-based; settings: in vivo; method in brief: as §4
# Homo sapiens [41] = experiment: Toxicity in healthy human assessed as headache at 1000 mg, po administered as single dose measured after 72 hrs; type: organism-based; settings: in vivo; method in brief: as §4
compound,measurement,setting,value
O=C(NN1C(=O)[C@@H]2[C@@H]3C=C[C@@H]([C@H]4C[C@@H]34)[C@@H]2C1=O)c1ccc(C(F)(F)F)cc1 [TECOVIRIMAT],half-life,[1],26 h
same,half-life,[2],40 h
same,half-life,[3],22 h
same,half-life,[4],17 h
same,Tmax,[5],2 h
same,Tmax,[6],3 h
same,Tmax,[7],3 h
same,Tmax,[8],5 h
same,Cmax,[9],934 ng/mL
same,Cmax,[10],1810 ng/mL
same,Cmax,[11],2550 ng/mL
same,Cmax,[12],2930 ng/mL
same,AUC(0-t) at 48 h,[13],9880 ng·h/mL
same,AUC(0-t) at 48 h,[14],21100 ng·h/mL
same,AUC(0-t) at 48 h,[15],24500 ng·h/mL
same,AUC(0-t) at 72 h,[16],34100 ng·h/mL
same,AUC(0-inf),[17],9810 ng·h/mL
same,AUC(0-inf),[18],24900 ng·h/mL
same,AUC(0-inf),[19],25700 ng·h/mL
same,AUC(0-inf),[20],35900 ng·h/mL
same,CL/F,[21],883 mL/min
same,CL/F,[22],817 mL/min
same,CL/F,[23],1320 mL/min
same,CL/F,[24],500 mL/min
same,half-life,[25],20.9 h
same,t1/2,Homo sapiens [26],19.8 h
same,half-life,[27],18.9 h
same,CL/F,[28],860 mL/min
same,CL/F,[29],838 mL/min
same,CL/F,[30],1290 mL/min
same,Cmax,[31],3120 ng/mL
same,CL/F,[32],513 mL/min
same,Activity,Homo sapiens [33],25%
same,Activity,Homo sapiens [34],12.5%
same,Activity,Homo sapiens [35],12.5%
same,Activity,Homo sapiens [36],12.5%
same,Activity,Homo sapiens [37],12.5%
same,Activity,Homo sapiens [38],12.5%
same,Activity,Homo sapiens [39],12.5%
same,Activity,Homo sapiens [40],12.5%
same,Activity,Homo sapiens [41],12.5%
